Reference: ChEMBL document CHEMBL1926569, “Novel (E)-1-(4-methyl-2-(alkylamino)thiazol-5-yl)-3-arylprop-2-en-1-ones as potent antimicrobial agents” (2011)

Legend:
[1] = system: Aspergillus ochraceus; assay: Ratio of ketoconazole to compound for Aspergillus ochraceus ATCC 12066; format: functional
[2] = system: Salmonella typhimurium; assay: Antibacterial activity against Salmonella Typhimurium ATCC 13311 after 24 hrs by microdilution method; format: functional, Salmonella enterica subsp. enterica serovar Typhimurium; conditions: Salmonella enterica, ATCC 13311, 24 h
Method in brief: (§1)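 Broth microdilution in 96-well plates. Bacterial suspensions were adjusted in sterile saline to 1.0 × 10⁵ CFU/ml, prepared daily and kept at 4 °C. Compound was added to LB broth with 1.0 × 10⁴ CFU per well and shaken at 160 rpm for 24 h at […] (so in the source). MIC is the lowest concentration with no visible growth under a binocular microscope. OD655 was also read. Duplicate, repeated three times.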

[3] = system: Talaromyces funiculosus; assay: Ratio of bifonazole to compound for Penicillium funiculosum ATCC 36839; format: functional
[4] = system: Aspergillus ochraceus; assay: Antifungal activity against Aspergillus ochraceus ATCC 12066 after 72 hrs by serial dilution technique; format: functional; conditions: ATCC 12066, 72 h
Method in brief: (§2)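 Modified microdilution in 96-well plates. Fungi were kept on malt agar at 4 °C. Spores were washed off in sterile 0.85% saline with 0.1% Tween 80. Compounds were dissolved at 1 mg/ml in 5% DMSO with 0.1% Tween 80 and added to malt broth with inoculum. Plates were shaken at 160 rpm for 72 h at 28 °C. Duplicate, repeated three times.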

[5] = system: Talaromyces funiculosus; assay: Antifungal activity against Penicillium funiculosum ATCC 36839 after 72 hrs by serial dilution technique; format: functional; conditions: ATCC 36839, 72 h; method in brief: as §2
[6] = system: Escherichia coli; assay: Antibacterial activity against Escherichia coli ATCC 35210 incubated for 24 hrs followed by serial sub-cultivation for 24 hrs by microdilution; format: functional; conditions: ATCC 35210, 24 h
Method in brief: (§3)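 MBC: after the 24 h LB broth microdilution (1.0 × 10⁴ CFU per well, 160 rpm), wells were serially sub-cultured into fresh broth plates and incubated a further 24 h. MBC is the lowest concentration with no visible growth, taken as 99.5% killing of the original inoculum. Duplicate, repeated three times.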

[7] = system: Aspergillus niger; assay: Antifungal activity against Aspergillus niger ATCC 6275 after 72 hrs by serial dilution technique; format: functional; conditions: ATCC 6275, 72 h; method in brief: as §2
[8] = system: Trichoderma viride; assay: Ratio of bifonazole to compound for Trichoderma viride IAM 5061; format: functional
[9] = system: Staphylococcus aureus; assay: Antibacterial activity against Staphylococcus aureus ATCC 6538 after 24 hrs by microdilution method; format: functional; conditions: ATCC 6538, 24 h; method in brief: as §1
[10] = system: Staphylococcus aureus; assay: Antibacterial activity against Staphylococcus aureus ATCC 6538 incubated for 24 hrs followed by serial sub-cultivation for 24 hrs by microdilution method; format: functional; conditions: ATCC 6538, 24 h; method in brief: as §3
[11] = system: Trichoderma viride; assay: Antifungal activity against Trichoderma viride IAM 5061 after 72 hrs by serial dilution technique; format: functional; conditions: IAM 5061, 72 h; method in brief: as §2
[12] = system: Escherichia coli; assay: Antibacterial activity against Escherichia coli ATCC 35210 after 24 hrs by microdilution method; format: functional; conditions: ATCC 35210, 24 h; method in brief: as §1
[13] = system: Aspergillus ochraceus; assay: Antifungal activity against Aspergillus ochraceus after 72 hrs by serial dilution technique
[14] = system: Penicillium ochrochloron; assay: Antifungal activity against Penicillium ochrochloron ATCC 9112 incubated for 72 hrs followed by serial sub-cultivation for 72 hrs by serial dilution technique; format: functional; conditions: ATCC 9112, 72 h
Method in brief: (§4)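 MFC: material from 72 h malt broth microdilution wells was serially sub-cultured into fresh broth plates and incubated a further 72 h at 28 °C. Fungicidal concentration is taken from growth after sub-culture. Duplicate, repeated three times.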

[15] = system: Listeria monocytogenes; assay: Antibacterial activity against Listeria monocytogenes NCTC 7973 after 24 hrs by microdilution method; format: functional; conditions: NCTC 7973, 24 h; method in brief: as §1
[16] = system: Penicillium ochrochloron; assay: Antifungal activity against Penicillium ochrochloron ATCC 9112 after 72 hrs by serial dilution technique; format: functional; conditions: ATCC 9112, 72 h; method in brief: as §2
[17] = system: Salmonella typhimurium; assay: Antibacterial activity against Salmonella Typhimurium ATCC 13311 incubated for 24 hrs followed by serial sub-cultivation for 24 hrs by microdilution; format: functional, Salmonella enterica subsp. enterica serovar Typhimurium; conditions: Salmonella enterica, ATCC 13311, 24 h; method in brief: as §3
[18] = system: Micrococcus flavus; assay: Antibacterial activity against Micrococcus flavus ATCC 10240 incubated for 24 hrs followed by serial sub-cultivation for 24 hrs by microdilution; format: functional; conditions: ATCC 10240, 24 h; method in brief: as §3
[19] = system: Aspergillus ochraceus; assay: Antifungal activity against Aspergillus ochraceus ATCC 12066 incubated for 72 hrs followed by serial sub-cultivation for 72 hrs by serial dilution technique; format: functional; conditions: ATCC 12066, 72 h; method in brief: as §4
[20] = system: Candida albicans; assay: Ratio of ketoconazole to compound for Candida albicans isolated from human; format: functional
[21] = system: Micrococcus flavus; assay: Antibacterial activity against Micrococcus flavus ATCC 10240 after 24 hrs by microdilution method; format: functional; conditions: ATCC 10240, 24 h; method in brief: as §1
[22] = system: Enterococcus faecalis; assay: Antibacterial activity against Enterococcus faecalis isolated from human after 24 hrs by microdilution method; format: functional; method in brief: as §1
[23] = system: Pseudomonas aeruginosa; assay: Antibacterial activity against Pseudomonas aeruginosa ATCC 27853 after 24 hrs by microdilution method; format: functional; conditions: ATCC 27853, 24 h; method in brief: as §1
[24] = system: Bacillus cereus; assay: Antibacterial activity against clinical isolate of Bacillus cereus after 24 hrs by microdilution method; format: functional; method in brief: as §1
[25] = system: Aspergillus niger; assay: Antifungal activity against Aspergillus niger ATCC 6275 incubated for 72 hrs followed by serial sub-cultivation for 72 hrs by serial dilution technique; format: functional; conditions: ATCC 6275, 72 h; method in brief: as §4
[26] = system: Aspergillus niger; assay: Ratio of bifonazole to compound for Aspergillus niger ATCC 6275; format: functional
[27] = system: Pseudomonas aeruginosa; assay: Ratio of ampicillin MIC to compound MIC for Pseudomonas aeruginosa ATCC 27853; format: functional
[28] = system: Aspergillus flavus; assay: Antifungal activity against Aspergillus flavus ATCC 9643 after 72 hrs by serial dilution technique; format: functional; conditions: ATCC 9643, 72 h; method in brief: as §2
[29] = system: Listeria monocytogenes; assay: Antibacterial activity against Listeria monocytogenes NCTC 7973 incubated for 24 hrs followed by serial sub-cultivation for 24 hrs by microdilution; format: functional; conditions: NCTC 7973, 24 h; method in brief: as §3
[30] = system: Penicillium ochrochloron; assay: Ratio of bifonazole to compound for Penicillium ochrochloron ATCC 9112; format: functional
[31] = system: Aspergillus fumigatus; assay: Antifungal activity against Aspergillus fumigatus isolated from human incubated for 72 hrs followed by serial sub-cultivation for 72 hrs by serial dilution technique; format: functional; method in brief: as §4
[32] = system: Aspergillus ochraceus; assay: Ratio of bifonazole to compound for Aspergillus ochraceus ATCC 12066; format: functional
[33] = system: Candida albicans; assay: Antifungal activity against Candida albicans isolated from human after 72 hrs by serial dilution technique; format: functional; method in brief: as §2
[34] = system: Aspergillus flavus; assay: Antifungal activity against Aspergillus flavus ATCC 9643 incubated for 72 hrs followed by serial sub-cultivation for 72 hrs by serial dilution technique; format: functional; conditions: ATCC 9643, 72 h; method in brief: as §4
[35] = system: Penicillium ochrochloron; assay: Ratio of ketoconazole to compound for Penicillium ochrochloron ATCC 9112; format: functional
[36] = system: Enterococcus faecalis; assay: Antibacterial activity against Enterococcus faecalis isolated from human incubated for 24 hrs followed by serial sub-cultivation for 24 hrs by microdilution; format: functional; method in brief: as §3
[37] = system: Candida albicans; assay: Ratio of bifonazole to compound for Candida albicans isolated from human; format: functional
[38] = system: Trichoderma viride; assay: Antifungal activity against Trichoderma viride IAM 5061 incubated for 72 hrs followed by serial sub-cultivation for 72 hrs by serial dilution technique; format: functional; conditions: IAM 5061, 72 h; method in brief: as §4
[39] = system: Bacillus cereus; assay: Antibacterial activity against clinical isolate of Bacillus cereus incubated for 24 hrs followed by serial sub-cultivation for 24 hrs by microdilution; format: functional; method in brief: as §3
[40] = system: Pseudomonas aeruginosa; assay: Antibacterial activity against Pseudomonas aeruginosa ATCC 27853 incubated for 24 hrs followed by serial sub-cultivation for 24 hrs by microdilution; format: functional; conditions: ATCC 27853, 24 h; method in brief: as §3
[41] = system: Talaromyces funiculosus; assay: Antifungal activity against Penicillium funiculosum ATCC 36839 incubated for 72 hrs followed by serial sub-cultivation for 72 hrs by serial dilution technique; format: functional; conditions: ATCC 36839, 72 h; method in brief: as §4
[42] = system: Aspergillus fumigatus; assay: Ratio of ketoconazole to compound for Aspergillus fumigatus isolated from human; format: functional
[43] = system: Candida albicans; assay: Antifungal activity against Candida albicans isolated from human incubated for 72 hrs followed by serial sub-cultivation for 72 hrs by serial dilution technique; format: functional; method in brief: as §4

CCNc1nc(C)c(C(=O)/C=C/c2ccc(Cl)cc2)s1
65.3 µM: MIC [4] | MIC [7] | MIC [12] | MIC [16] | MIC [21] | MIC [23] | MIC [28] | MFC [31] | MFC [38] | MFC [41] | MFC [43]
98 µM: MBC [6] | MIC [9] | MBC [10] | MIC [15] | MBC [29] | MBC [40]
32.7 µM: MIC [5] | MIC [11] | MIC [33]
81.7 µM: MFC [14] | MBC [18] | MFC [19] | MIC [22] | MIC [24] | MFC [25] | MFC [34] | MBC [36] | MBC [39]
10: Ratio [1] | Ratio [3] | Ratio [8] | Ratio [20] | Ratio [26] | Ratio [27] | Ratio [30] | Ratio [32] | Ratio [35] | Ratio [37] | Ratio [42]
49 µM: MIC [2] | MIC [13] | MBC [17]
